Measured values: the EternaBench riboswitch data

System: MS2 coat protein
Experiment: apparent Kd, MS2 coat protein; higher = weaker binding; RNA-MaP array; FMN 200 µM where present
Outline: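 Green signal from SNAP-549-labelled MS2 coat protein was normalised to red-channel RNA signal and to the median Fmax of control clusters. The protein was titrated from 0.7 or 1.5 nM, doubling to 3 µM, without and then with constant ligand, over designs transcribed by stalled E. coli RNA polymerase on Illumina sequencing-chip clusters, in 100 mM Tris-HCl pH 7.5, 80 mM KCl, 4 mM MgCl2, BSA, DTT, yeast tRNA and Tween-20. The apparent Kd is the median of filtered per-cluster binding-curve fits.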

[1] = designed as: OFF switch for flavin mononucleotide, no ligand
[2] = ligand present: flavin mononucleotide, designed as: OFF switch for flavin mononucleotide
[3] = designed as: ON switch for flavin mononucleotide, no ligand
[4] = ligand present: flavin mononucleotide, designed as: ON switch for flavin mononucleotide

| Sequence | apparent Kd [1] [nM] | apparent Kd [2] [nM] | apparent Kd [3] [nM] | apparent Kd [4] [nM] |
| --- | --- | --- | --- | --- |
| UAUGCACAUGAGGAUCACCCAUGUGAGGAUAUAGGUCGUGUGCGUUCACGCAUCGUACUUAGAAGGCACUGCGG | 46.9 | 92.5 | – | – |
| UGGGUAAAUGUAGGAUAUUUAUAUUAAUAGUAUGGAGAAGGACAUGAGGAUCACCCAUGUACAGGGAAUUACCCAUUUCCUCUC | 1010 | 1100 | – | – |
| GCAAGGCAUGUAGGAUAUCGAGCUCAAAGAGCUCGAGAAGGACAUGAGGAUCACCCAUGUGCUCACAGACAGUGAGCGCCAUGC | 35.4 | 114 | – | – |
| GGCAGAGACGUUAACAUGAGGAUCACCCAUGUCGAAGGAGAUGAGGAUAUCGUAUACGAUGUAUAUGAGAAGGCAUGGUCUGCC | – | – | 18.8 | 7.6 |
| CGGAGCAUCGAGAAGGGCACAUGGACAACUAAACAUGAGGAUCACCCAUGUGCAGGAUAUCGAAAAUCAUGUGGCCUUGGCCGU | 15.9 | 155 | – | – |
| ACAUGAGGAUCACCCAUGUAAACAUAGGAUAUUGGUGAUCAGGCAUGUUAUACAGGAUAUGUCUGCGAGAAGGAUGCACGUUGC | – | – | 583 | 465 |
| CCUUUGAAGAUCCUGGUUUUCGACAUGAGGAUCACCCAUGUGCAGGAUAUCGUGCCAGUGCUGUGCGAGAAGGGCAGUCUCUGC | 17.1 | 18.9 | – | – |
| GUCGGGUCUCACGCGUCGGUCCACAUGAGGAUCACCCAUGUCAAGGAUAUAGCGUCUUCCGGGCGUUAGAAGGUGGCCAUUGGU | 26.6 | 61 | – | – |
| AGCACGAAAGUGCAACGAUGUACGAGAAGGACAUGAGGAUCACCCAUGUAGGAGUAACUCCAAAUGUAGGAUAUCGUACAUCGA | 568 | 79 | – | – |
| AUUGAUGUUGAGGAUAUGCUUUUAUUUAUUCUUGCAGAAGGCGAUACAUGAGGAUCACCCAUGUUCAUGGAAGU | 40.5 | 40.6 | – | – |
| CAGCACUAUCGAGAGGAUAUGCGGUGAUGGACAUGAGGAUCACCCAUGUUAGCGAUGGCAUCACGGCAGAAGGCUCUGCUGCUGC | – | – | 15.6 | 12.8 |
| AAGUAGAUCCGAGGAUAUACAAUCCGGAAACGGUACAUGAGGAUCACCCAUGUAGAAGGCGGAUCUACAGGUACUAAAGUACCG | 6.33 | 9.45 | – | – |
| GCUGUCGCGUGAGGAUAUGGUCUGCAGUGCUGACCAGAAGGCAUGUCGAUAGACAUGAGGAUCACCCAUGUGGUUAGGGCGGCU | – | – | 804 | 351 |
| UAUAUAUAGUAAGGAUAUGUAGUUAUUUUAUAAACAGAAGGUACUGACAUGAGGAUCACCCAUGUUUUAGUGUGGGCAUGUAGA | 87.7 | 128 | – | – |
| UUCAAGUUGCGAGGAUAUCGUGUUAACAUGAGGAUCACCCAUGUAAAGGUUUAUUAAAUAAUCUUCGAGAAGGCGCUUAAUGUA | – | – | 24.1 | 20.8 |
| CUUCUGUAAGGAUAUGUAAAUUGCUGGCCACACCAGCACCGGCAGAAGGUACAUGAGGAUCACCCAUGUGGGUU | 219 | 137 | – | – |
| GAGUGACAUGAGGAUCACCCAUGUGAGGAUAUCGGACGGACCUUGUUAGCUUCCGCCGCGAGAAGGCACAUCGG | 208 | 34.5 | – | – |
| ACAUGCAUUCGAGGAUAUCGGUGAUUAAUUCUACGAGAAGGCGAUUUAAGAUAUAUUGUUUUAGACAUGAGGAUCACCCAUGUA | – | – | 29 | 23.2 |
| GCCUUACCGGUCAGGAUAUACACUCGUCACUCCUUGUAGAAGGGACAUGAGGAUCACCCAUGUACAUUACAUUC | 38.6 | 38 | – | – |
| GGAUCCAACACAGGAUAUGCUGGACUUUGUCCAGCAGAAGGGUGAAGAACAUGAGGAUCACCCAUGUGGAUCCAUAUAUGUAAU | – | – | 273 | 16.6 |
| UUAUGUAUUGUAGGAUAUCACAAGUUAUGUAUUAUAAUUGUAAUUUUGUAAUGAGAAGGACAUAUACAUGAGGAUCACCCAUGU | 18.9 | 14.9 | – | – |
| UAGUAUAAGGGCAUUACACAUGAGGAUCACCCAUGUACGUUAGAGGAUAUGCAUUCCAGUCGAACGUAGAAGGUUAGAGAAGGG | 211 | 176 | – | – |
| UAUAUGUGAGGAUAUCAGGUGUGCUAGCGUACUGGUACAUCUGAGAAGGCACAUGAGGAUCACCCAUGUAUCUU | 29.7 | 110 | – | – |
| GAUCCUUCUGUUAGGAUAUGCUUUGGGCUUCCGCAGCAGAAGGAACAUGAGGAUCACCCAUGUUCGAUGCCGUC | 60.4 | 59.9 | – | – |
| CUGAUGUUAGGAUAUCAGGCUGUGCACGAAGACGGGCGGCAUGAGAAGGAACAUGAGGAUCACCCAUGUGACGG | 36.3 | 77.6 | – | – |
| GCGAGUAAAGCAGGAUAUCUAUUGUCUCUGUAACAUGAGGAUCACCCAUGUAGAGAAGGGCUUAGUCAUACACUUCGAACUCGC | 5.57 | 5.38 | – | – |
| UUUGAAUUGCAAGGAUAUCUUAUUUAGAUUUUAAGAGAAGGUGCUUUAUAGUUACAUGAGGAUCACCCAUGUAUUUCUUUUUAU | – | – | 25.5 | 17.7 |
| GGUUCCAUCGCAGGAUAUGCUAUCCUUUGGGUAGCAGAAGGGUGAUAACAUGAGGAUCACCCAUGUGGAACCGGGCGUGAGCCC | – | – | 177 | 1050 |

| Sequence | apparent Kd [1] [nM] | apparent Kd [2] [nM] | apparent Kd [3] [nM] | apparent Kd [4] [nM] |
| --- | --- | --- | --- | --- |
| AAAACCUCAUGAGGAUAUCCAACAUGAGGAUCACCCAUGUUAGUCUCAGUACUAGAUACUUGAGAGGAGAAGGCAUGCCAGGGC | – | – | 97 | 31.6 |
| GAUAGGACAGAGAAGGACAUAGCUAGAGAUACUAGCAUACGAACCUUUACAUGAGGAUCACCCAUGUAGGAUAUCUGUCCUAUC | 5.43 | 6.78 | – | – |
| UAAAUGUCAGGAUAUUGUUAAUUUAGUUGUUUGUAUUAGUUCGAGAAGGGACAUGAGGAUCACCCAUGUUAAUU | 30.2 | 36 | – | – |
| CUGCCCAGUGUGAGGAUAUACAAAGGAAUUCCUUGGUAGAAGGCACAUGAGGAUCACCCAUGUGACUCGCGGUA | 20.6 | 52.7 | – | – |
| UUUUUUGUUGUGAGGAUAUCGUUUUUGUUUUGGAUCGAGAAGGCACAUGAGGAUCACCCAUGUUUGUUGUGGUU | 88.8 | 159 | – | – |
| GGGUACAUCGGAGGAUAUCAUGUAAAUACAUGAGGAUCACCCAUGUCGAUGGAGACAUCGGAGAUUGAGAAGGCCGAUGUAACG | – | – | 183 | 9.47 |
| GGAUAGGACAGAGGAUAUACGUGCUAGAAAUACUAGCAAAAUUUCCUCACAUGAGGAUCACCCAUGUAGAAGGCUGUCCUAUCG | 14.5 | 542 | – | – |
| CAUUAAUUAAUUAUAUUAAUUAUACAGGAUAUGUAACAUGAGGAUCACCCAUGUAUUCAAUGUAAACAGAAGGGUAUAUCUAGU | 14.6 | 13 | – | – |
| AUUUAAUUUAAUAAGAUCACAUGAGGAUCACCCAUGUAUAUAUAGGAUAUCAGCUCGUGUAGAGCUGAGAAGGAUAUAUACAUG | 55 | 55.2 | – | – |
| GAAUAUUCGUUGAACAUGAGGAUCACCCAUGUAACUUGACAUGAGGAUAUGGAUUCUAAUUGGAUCCAGAAGGCAUGAAUAUUC | – | – | 75.3 | 26.9 |
| UUUGAGUUCCGAGACCGCGGGUUCACAGAAGGCAUUAUUACAUGAGGAUCACCCAUGUGGGUACAUGAGGAUAUGUGAUAUGCG | – | – | 20.5 | 6.99 |
| GGAGCAACAUGAGGAUCACCCAUGUAGGAUAUCGCUAUUGUAAUCAUGAAACAUGAUUACAAUAGCGAGAAGGACAUAUGCUAA | 10.6 | 12.5 | – | – |
| GGUUUGGGAGGAUAUGGCUUGAAUGACAUGAGGAUCACCCAUGUAAGUGGAUCUUCCGGGCCAGAAGGCUCGGGCC | 63.8 | 136 | – | – |
| GGAUAGGACAGAGGAUAUCCGUGCUAGAGAUACUAGCAAAAUUUCCUCACAUGAGGAUCACCCAUGUAGAAGGCUGUCCUAUCG | 5.98 | 11.7 | – | – |
| GGUUGGCGAGGAUAUACAUGAGGAUCACCCAUGUGGUCCUGUGGCUGGUCUAACCUUUGUAGAAGGCGCGGGUC | 225 | 186 | – | – |
| GUUAUGUUAGGAUAUGCUUAUGGUGGGUGCUCAGAUAUGAUGCAGAAGGGACAUGAGGAUCACCCAUGUACUGU | 484 | 310 | – | – |
| GCUGGUCGAGGAUAUAUAUGACGUGCUUCGGCACGAAGGUCACAUGAGGAUCACCCAUGUAGAAGGCGACCAGC | 56.4 | 390 | – | – |
| UAAAAGUGAGGAUAUGCGAAGGCGUCUGAUAGACGAGGCUAGCAGAAGGCACAUGAGGAUCACCCAUGUGGGAU | 89.7 | 152 | – | – |
| CCAUAACUGUGAGGAUAUUGUUGCGUUUAGUGACGAGAAGGCAUUCAUGUGAUAUAUACAUACAUGAGGAUCACCCAUGUUGUA | – | – | 31 | 25.5 |
| CAGUACUGAGGAUAUACAUGAGGAUCACCCAUGUGUUCCAGCUAGGAUACUAGCAAAAGUAGAAGGCAGUACUG | 24.6 | 443 | – | – |
| AGGGUAGACGUAGGAUAUACGGAAUGAAUGAAAGUAGAAGGAUGACAUGAGGAUCACCCAUGUGAAAUGAAAUGAUGAAGGGUG | 579 | 510 | – | – |
| AUAGUUAGUAUAGAUGAGGGCAGCAGAAGGCAAUAUGCUUGUGCCGACAUGAGGAUCACCCAUGUUGAGGAUAUGCGUCCUUCG | 6 | 16.9 | – | – |
| AAUGGGCAGCAGAAGGCAUGUCUACGGACAUGAGGAUCACCCAUGUAGUAAAGCCGAAAGGCGCAUGAGGAUAUGCUGCCCUAA | – | – | – | 8.23 |
| CCGGAAAAGGAGGAUAUAGGAGUCGAUAGACACCUAGAAGGUCUGACAUGAGGAUCACCCAUGUGUCCUACCGG | 21.2 | 30.2 | – | – |
| ACAUGAGGAUCACCCAUGUUGAAUUAGGAUAUUUGACUGCGCAUGAGGUUCUCCCAUGUUCAACCGGAGAAGGGAUUAAUAAUU | – | – | 273 | 150 |
| GUACUGCCCACAGAUAACUUAGCCAGAAGGGUCUACAUGAGGAUCACCCAUGUGGUCCAAAGUGGACAGGAUAUGGAAACGGUU | 68.4 | 40.9 | – | – |
| UAAAAUAGUGUGAGGAUAUGCUGGUCCUUGGAUCAGCAGAAGGCACAUGAGGAUCACCCAUGUAGUUAAUUAUA | 41.8 | 268 | – | – |
